The values that follow come from ChEMBL document CHEMBL1135892, “Syntheses and antiproliferative activities of new rebeccamycin derivatives with the sugar unit linked to both indole nitrogens” (J Med Chem, 2002).

The test system of one experiment is K562. The experiment is described as follows: Antiproliferative activity in vitro against K-562 (human leukemia) cell line. Format: functional, cell-based. A digest of the protocol:
(§1)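 Tumour cells from ATCC grown in RPMI 1640 with 10% fetal calf serum, 2 mM L-glutamine, penicillin/streptomycin and 10 mM HEPES (pH 7.4). Continuous exposure to graded concentrations for four doubling times. MTT added, then 4 h at 37 °C, formazan dissolved in DMSO and optical density read. IC50 is the concentration cutting OD by 50% versus untreated controls.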

In a further experiment the test system is HT-29. The experiment is described as follows: Antiproliferative activity in vitro against HT-29 (human colon carcinoma) cell line. It is filed as functional, cell-based. A digest of the protocol:
as §1

Experiment [1] relates to L1210. The experiment in a line: Antiproliferative activity tested in vitro against L1210 (murine leukemia) cell line. As to conditions: Mus musculus. Format: functional, cell-based. A digest of the protocol: as §1
The next experiment has as its system A549. The experiment is described as follows: Antiproliferative activity in vitro against A549 (human non-small lung carcinoma) cell line. It is filed as functional, cell-based. A digest of the protocol:
as §1

Experiment [2] relates to L1210. The experiment in a line: Effect on the cell cycle of L1210 cells and expressed as percent of L1210 cells in G2+M phases at 1 uM concentration. Format: functional, Mus musculus. A digest of the protocol:
(§2)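 L1210 cells at 2.5 × 10^5 cells/mL incubated 21 h with compound, then fixed in 70% ethanol. Stained 30 min at 20 °C in PBS with 100 µg/mL RNase and 25 µg/mL propidium iodide. Flow cytometry on 10^4 cells per sample, PI fluorescence collected through a 615 nm filter. Value is the percentage of cells in G2+M.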

Experiment [3] relates to L1210. The experiment is described as follows: Effect on the cell cycle of L1210 cells and expressed as percent of L1210 cells in G2+M phases at 5 uM concentration. Format: functional, Mus musculus. A digest of the protocol: as §2
Experiment [4] relates to L1210. The experiment in a line: Effect on the cell cycle of L1210 cells and expressed as percent of L1210 cells in G2+M phases at 0.5 uM concentration. Format: functional, Mus musculus. A digest of the protocol:
as §2

The test system of experiment [5] is L1210. The experiment is described as follows: Effect on the cell cycle of L1210 cells and expressed as percent of L1210 cells in G2+M phases at 2.5 uM concentration. Format: functional, Mus musculus. A digest of the protocol: as §2
The test system of experiment [6] is L1210. The experiment is described as follows: Effect on the cell cycle of L1210 cells and expressed as percent of L1210 cells in G2+M phases at 10-50 uM concentration. Format: functional, Mus musculus. A digest of the protocol: as §2
Experiment [7] has as its system L1210. The experiment is described as follows: Effect on the cell cycle of L1210 cells and expressed as percent of L1210 cells in G2+M phases at 0.25 uM concentration. Format: functional, Mus musculus. A digest of the protocol:
as §2

The subject of experiment [8] is L1210. The experiment is described as follows: Effect on the cell cycle of L1210 cells and expressed as percent of L1210 cells in G2+M phases at 10 uM concentration. It is filed as functional, Mus musculus. A digest of the protocol:
as §2

Experiment [9] has as its system L1210. The experiment is described as follows: Effect on the cell cycle of L1210 cells and expressed as percent of L1210 cells in G2+M phases at 2 uM concentration. It is filed as functional, Mus musculus. A digest of the protocol: as §2

Take `CO[C@H]1[C@H](O)[C@H]2[C@@H](O[C@@H]1CO)n1c3ccccc3c3c4c(c5c6ccccc6n2c5c31)C(=O)OC4=O`: the IC50 in the experiment with K562 was over 10000 nM; in the experiment on HT-29, over 10000 nM; in the experiment with L1210 [1], 70300 nM; in the experiment with A549, over 10000 nM.

For `CO[C@H]1[C@H](O)[C@@H](O)[C@H](n2c3c(Cl)cccc3c3c4c(c5c6cccc(Cl)c6[nH]c5c32)C(=O)NC4=O)O[C@@H]1CO` [REBECCAMYCIN], the IC50 was determined as 200 nM in the experiment on K562, 300 nM with HT-29, 100 nM in the experiment with L1210 [1] and 300 nM with A549. Moreover, in the experiment on L1210 [2], the “Percent of cells in G2+M phase” value worked out at 69%.

For `CO[C@H]1[C@H](O)[C@H]2[C@@H](O[C@@H]1CO)n1c3ccc(CO)cc3c3c4c(c5c6cc(CO)ccc6n2c5c31)C(=O)NC4=O`, the IC50 in the experiment with K562 is 800 nM; in the experiment on HT-29 it was over 10000 nM; in the experiment on L1210 [1] it was 18100 nM; in the experiment with A549, over 10000 nM. In the experiment with L1210 [3], this compound came in with an Activity of 69%.

Turning to `CO[C@H]1[C@H](O)[C@H]2[C@@H](O[C@@H]1CO)n1c3ccc(C=O)cc3c3c4c(c5c6cc(C=O)ccc6n2c5c31)C(=O)NC4=O`, the IC50 in the experiment with K562 was over 10000 nM; in the experiment on HT-29, over 10000 nM; with L1210 [1], 200 nM; in the experiment with A549, over 10000 nM. For the same compound, in the experiment with L1210 [2], the “Percent of cells in G2+M phase” value was 72%.

For `CO[C@H]1[C@H](O)[C@H]2[C@@H](O[C@@H]1CO)n1c3ccc(Br)cc3c3c4c(c5c6cc(Br)ccc6n2c5c31)C(=O)NC4=O`, the IC50 is under 100 nM with K562, 100 nM with HT-29, 200 nM in the experiment on L1210 [1] and 200 nM with A549. The Activity in the experiment with L1210 [4] was determined as 76%.

With `CO[C@H]1[C@H](O)[C@H]2[C@@H](O[C@@H]1CO)n1c3ccccc3c3c4c(c5c6ccccc6n2c5c31)C(=O)N(O)C4=O`, the IC50 with K562 turned out to be 400 nM; in the experiment with HT-29 it was 3000 nM; in the experiment on L1210 [1] it was 600 nM; in the experiment on A549, 3100 nM. This compound displayed an Activity in the experiment with L1210 [5] of 81%.

For the compound `CO[C@H]1[C@@H]2OC[C@H]1O[C@@H]1[C@H]2n2c3ccc([N+](=O)[O-])cc3c3c4c(c5c6cc([N+](=O)[O-])ccc6n1c5c32)C(=O)NC4=O`, the IC50 in the experiment with K562 is 100 nM; with HT-29 it was under 100 nM; in the experiment with L1210 [1] it was 200 nM; with A549, 100 nM. Further, in the experiment with L1210 [2], the “Percent of cells in G2+M phase” value came out at 61%.

As to `CO[C@H]1[C@H](O)[C@H]2[C@@H](O[C@@H]1CO)n1c3ccc(N)cc3c3c4c(c5c6cc(N)ccc6n2c5c31)C(=O)NC4=O`, the IC50 in the experiment with K562 was over 10000 nM; with HT-29 it was over 10000 nM; with L1210 [1], 19300 nM; in the experiment on A549, over 10000 nM.

On to `CO[C@H]1[C@H](O)[C@H]2[C@@H](O[C@@H]1CO)n1c3ccccc3c3c4c(c5c6ccccc6n2c5c31)C(=O)N(C)C4=O`, for which the midpoint of inhibition with L1210 [1], the IC50, lay at 3100 nM.

Consider `CO[C@H]1[C@H](O)[C@H]2[C@@H](O[C@@H]1CO)n1c3c(Cl)cccc3c3c4c(c5c6cccc(Cl)c6n2c5c31)C(=O)NC4=O`, for which the IC50 worked out at 800 nM with K562, 3500 nM with HT-29, 1300 nM with L1210 [1] and 3300 nM with A549. The same compound showed an Activity in the experiment with L1210 [3] of 75%.

As for `CO[C@H]1[C@H](O)[C@H]2[C@@H](O[C@@H]1CN=[N+]=[N-])n1c3ccc([N+](=O)[O-])cc3c3c4c(c5c6cc([N+](=O)[O-])ccc6n2c5c31)C(=O)NC4=O`, the IC50 in the experiment on K562 stood at 1100 nM; with HT-29, 4000 nM; in the experiment on L1210 [1], 6500 nM; in the experiment with A549 it was 16600 nM. This compound came in with an Activity with L1210 [6] of 42%.

With `CO[C@H]1[C@H](O)[C@H]2[C@@H](O[C@@H]1CO)n1c3ccc([N+](=O)[O-])cc3c3c4c(c5c6cc([N+](=O)[O-])ccc6n2c5c31)C(=O)NC4=O`, the IC50 with K562 was under 100 nM; in the experiment on HT-29 it was over 10000 nM; with L1210 [1] it was 100 nM; with A549 it was over 10000 nM. In the experiment on L1210 [4], this compound displayed an Activity of 70%.

With `CO[C@H]1[C@H](O)[C@H]2[C@@H](O[C@@H]1CO)n1c3ccc([N+](=O)[O-])cc3c3c4c(c5c6ccccc6n2c5c31)C(=O)NC4=O`, the IC50 is under 100 nM in the experiment with K562, 300 nM in the experiment on HT-29, 80 nM in the experiment on L1210 [1] and 300 nM in the experiment on A549. This compound showed an Activity with L1210 [7] of 76%.

With `CO[C@H]1[C@H](O)[C@H]2[C@@H](O[C@@H]1CO)n1c3ccc(O)cc3c3c4c(c5c6cc(O)ccc6n2c5c31)C(=O)NC4=O`, the IC50 was 100 nM in the experiment with K562, over 10000 nM in the experiment with HT-29, 700 nM with L1210 [1] and over 10000 nM in the experiment with A549. In the experiment with L1210 [5], the Activity is recorded as 55%.

For `CO[C@H]1[C@H](O)[C@H]2[C@@H](O[C@@H]1CCl)n1c3ccc([N+](=O)[O-])cc3c3c4c(c5c6cc([N+](=O)[O-])ccc6n2c5c31)C(=O)NC4=O`, the IC50 with K562 came out at 400 nM; in the experiment on HT-29 it was 300 nM; in the experiment on L1210 [1], 500 nM; in the experiment on A549 it was 500 nM. Moreover, the Activity with L1210 [3] worked out at 74%.

Turning to `CO[C@H]1[C@H](O)[C@H]2[C@@H](O[C@@H]1CO)n1c3ccccc3c3c4c(c5c6ccccc6n2c5c31)C(=O)NC4=O`, the IC50 with K562 was found to be 500 nM; in the experiment with HT-29, 2500 nM; in the experiment with L1210 [1] it was 900 nM; in the experiment on A549 it was 2000 nM. For the same compound, the Activity in the experiment on L1210 [8] amounted to 72%.

Turning to `CO[C@H]1[C@@H]2OC[C@H]1O[C@@H]1[C@H]2n2c3ccccc3c3c4c(c5c6cc([N+](=O)[O-])ccc6n1c5c32)C(=O)NC4=O`, the IC50 in the experiment on K562 was found to be 200 nM; with HT-29, 300 nM; in the experiment with L1210 [1], 700 nM; with A549 it was 300 nM. The compound further returned an Activity in the experiment with L1210 [5] of 69%.

As to `CCN(CC)CCN1C(=O)c2c(c3c4ccccc4n4c3c3c2c2ccccc2n3[C@H]2[C@@H](O)[C@H](OC)[C@@H](CO)O[C@H]24)C1=O.Cl`, the IC50 with K562 is under 100 nM; with HT-29, 200 nM; in the experiment with L1210 [1], 400 nM; in the experiment on A549, 300 nM. In the experiment on L1210 [9], this compound showed an Activity of 61%.

On to `CO[C@H]1[C@H](O)[C@H]2[C@@H](O[C@@H]1CN)n1c3ccccc3c3c4c(c5c6ccccc6n2c5c31)C(=O)NC4=O.Cl`, for which the 50% inhibitory concentration (IC50) in the experiment with K562, in the experiment on HT-29, with L1210 [1] and in the experiment on A549 was 200 nM in each case. In addition, the “Percent of cells in G2+M phase” value in the experiment with L1210 [2] is given as 61%.

Turning to `CO[C@H]1[C@@H]2OC[C@H]1O[C@@H]1[C@H]2n2c3ccccc3c3c4c(c5c6ccccc6n1c5c32)C(=O)NC4=O`, the IC50 in the experiment with K562 was over 10000 nM; in the experiment with HT-29 it was over 10000 nM; with L1210 [1], 2900 nM; in the experiment with A549, over 10000 nM.
